# Assay results: PubChem BioAssay AID2545 (The Scripps Research Institute Molecular Screening Center, 2010)
# Calls of active or inactive are those of the source.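 The calls were made as follows: active = inhibition at or above 75%; inactive = inhibition below 75%.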
# Molecular target: NADPH oxidase 1 (Homo sapiens) (UniProt Q9Y5S8)
# Assay: NOX1 inhibitors in transfected HEK293 cells, late-stage follow-up, orthogonal assay for NOX1 inhibitor project, cell-based, HEK/293, percent inhibition, luminescence (AID 2545)
# Settings: NOX1-transfected HEK293, luminol ROS chemiluminescence; at 100 µM; hits give high values
# In short: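 System: HEK293 cells transiently coexpressing Myc-tagged Nox1, NoxO1, NoxA1, constitutively active Rac1 Q61L; Doses: single nominal concentration of 100 µM per compound; Times: compounds added 16 h post-transfection, 2 h before luminol/peroxidase; Signal: luminol chemiluminescence of intracellular ROS; Measure: percent inhibition of NOX1-driven ROS luminescence signal; Replication: single well per compound.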
# Chain of NADPH oxidase 1 (Homo sapiens) (Q9Y5S8 whole entry, looked up): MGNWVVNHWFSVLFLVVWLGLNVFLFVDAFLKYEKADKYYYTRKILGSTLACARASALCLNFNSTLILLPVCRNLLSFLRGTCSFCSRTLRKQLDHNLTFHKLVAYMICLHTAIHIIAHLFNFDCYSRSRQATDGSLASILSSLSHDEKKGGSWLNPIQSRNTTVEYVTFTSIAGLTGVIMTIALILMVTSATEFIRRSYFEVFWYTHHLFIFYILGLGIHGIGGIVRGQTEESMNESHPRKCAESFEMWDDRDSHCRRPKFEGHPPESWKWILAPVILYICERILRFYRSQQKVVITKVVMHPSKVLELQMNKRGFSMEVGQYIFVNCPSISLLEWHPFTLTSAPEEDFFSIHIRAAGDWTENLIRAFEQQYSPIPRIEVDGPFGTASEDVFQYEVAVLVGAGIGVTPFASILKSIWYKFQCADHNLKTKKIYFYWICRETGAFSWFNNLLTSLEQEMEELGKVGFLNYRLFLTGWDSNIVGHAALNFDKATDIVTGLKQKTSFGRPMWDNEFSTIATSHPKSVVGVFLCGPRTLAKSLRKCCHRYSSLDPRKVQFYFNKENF
row,inhibition,SMILES
1,2.15% (inactive),Nc1nc(NCc2c(Cl)cccc2Oc2ccccc2)n[nH]1
2,108%,COc1cc(-c2nc(-c3ccccc3)c(-c3ccccc3)[nH]2)ccc1O
3,-55.7% (inactive),Cn1nc(-c2ccccc2)c(O)c(N=Nc2ccccc2)c1=O
4,121%,CN(C)c1ccc(NC(=O)Nc2ccc(OCc3ccccc3)cc2)cc1
5,-84% (inactive),COc1cccc(NC(=S)NNc2ccc([N+](=O)[O-])cc2)c1
6,63.6% (inactive),COc1ccccc1NNC(=O)c1cc(C(C)(C)C)nn1Cc1ccccc1
7,-62.4% (inactive),S=C(NNc1nccc(-c2cccnc2)n1)Nc1ccccc1
8,-10.4% (inactive),NS(=O)(=O)c1ccc(NNC(=O)c2c(F)cccc2Cl)cc1
9,100%,COc1ccc(Cl)cc1NC(=O)Nc1ccc(N(C)C)cc1
10,-50.4% (inactive),COc1ccc(OC(=O)c2ccc3ncccc3c2)cc1
11,5.12% (inactive),Cc1cc(Br)c(NC(=S)NNc2ccccc2)c(Br)c1
12,99.9%,Cc1cc(Cl)ccc1NC(=S)NNC(=S)Nc1ccc(F)cc1
13,100%,CN(C)c1ccc(/C=N/Nc2c(Cl)cncc2Cl)cc1
14,83.4%,O=C(N/N=C/c1ccc(O)cc1)N/N=C/c1ccc(O)cc1
15,104%,CC1(C)CC(Nc2ccc(Nc3ccccc3)cc2)CC(C)(C)N1

# Further lines, the compound ahead of its results:
row,SMILES,inhibition
1,CC(C)(C)c1csc(NNC(=O)c2ccc(Cl)cc2)n1,-43.1% (inactive)
2,O=C(Oc1ccccc1N1CCOCC1)c1cccs1,40.4% (inactive)
3,Cc1cc(C(=O)NNc2cc(Cl)ccc2Cl)no1,-23.5% (inactive)
4,COc1ccc(N(C)CC(=O)O)c(C(=O)O)c1,-18.5% (inactive)
5,O=c1[nH]nc(N2CCSCC2)[nH]1,-55.4% (inactive)
6,COc1cccc(NC(=S)NNC(=S)NC2CC3CCC2C3)c1 (stereo unspecified),106%
7,O=c1c(Cl)c2oc3ccccc3nc-2c2ccccc12,52% (inactive)
8,O=C(NNc1c([N+](=O)[O-])cc(C(F)(F)F)cc1[N+](=O)[O-])c1ccccc1-n1cccc1,54.6% (inactive)
9,Cc1cc(S(=O)(=O)NNc2ncnc3c2cnn3C)c(C)cc1Cl,-0.65% (inactive)
10,O=C(NNc1c([N+](=O)[O-])cc(C(F)(F)F)cc1[N+](=O)[O-])c1ccco1,5.79% (inactive)
11,CCOC(=O)C1=C(Nc2ccc(OC(C)=O)cc2)C(=O)N(C(C)(C)C)C1,2.42% (inactive)
12,c1ccc2c(c1)Nc1nc3ccccc3nc1N2,79.5%
13,FC(F)(F)c1ccc2c(c1)Nc1ccccc1S2,107%
14,O=c1[nH]c2ccsc2c(=O)n1CCO,-0.39% (inactive)
15,Cc1nc(C(F)(F)F)c(C(=O)NNc2ncc(C(F)(F)F)cc2Cl)s1,49.4% (inactive)
16,COCCCNC(=S)NNC(=S)Nc1ccccc1,9.5% (inactive)
17,Nc1nc(Nc2ccccc2)n[nH]1,-15.1% (inactive)
18,O=C(Oc1ccccc1N1CCCCC1)c1sc2ccccc2c1Cl,57.6% (inactive)
19,CC(C)C(=O)NNc1nc2c(c(=O)n(C)c(=O)n2C)n1Cc1ccc(Cl)cc1,-18.6% (inactive)
20,CC(=O)Oc1ccc(OC(C)=O)c2c1[C@@H]1C=C[C@H]2CC1,1.35% (inactive)
21,Cn1cnc(S(=O)(=O)Nc2ccc(N3CCCCC3)cc2)c1,58.9% (inactive)
22,ON/C=N/c1nnc(C(F)(F)F)s1,1.45% (inactive)
23,COc1cc2ncnc(NNC(=O)c3cccs3)c2cc1OC,46.4% (inactive)
24,Nc1nc(NCc2ccccn2)n[nH]1,24.8% (inactive)
25,Nc1nc(NCc2ccccc2OC(F)(F)F)n[nH]1,26.1% (inactive)
26,Cc1noc(C)c1C(=O)Nc1ccc(N2CCOCC2)nc1N1CCOCC1,-55.4% (inactive)
